From ChEMBL document CHEMBL1687894, “Design, synthesis and evaluation of 3-methylene-substituted indolinones as antimalarials” (Eur J Med Chem, 2011)
Values belong to the molecule of their own block, whether it stands above or below them.

Key:
[1] = tested on: Plasmodium falciparum; assay: Antiplasmodial activity against chloroquine-resistant Plasmodium falciparum W2 infected in human red blood cells assessed as inhibition of ring-stage parasite growth after 48 hrs by flow cytometry; assay type: functional, organism-based; settings: W2, 48 h
[2] = target: T1, Falcipain 2 (Plasmodium falciparum, UniProt Q9N6S8); assay: Inhibition of Plasmodium falciparum falcipain 2 incubated with compound for 10 mins before addition of 25 uM Z-Leu-Arg-AMC substrate by fluorescence spectrophotometry
T1 sequence (Q9N6S8 whole entry): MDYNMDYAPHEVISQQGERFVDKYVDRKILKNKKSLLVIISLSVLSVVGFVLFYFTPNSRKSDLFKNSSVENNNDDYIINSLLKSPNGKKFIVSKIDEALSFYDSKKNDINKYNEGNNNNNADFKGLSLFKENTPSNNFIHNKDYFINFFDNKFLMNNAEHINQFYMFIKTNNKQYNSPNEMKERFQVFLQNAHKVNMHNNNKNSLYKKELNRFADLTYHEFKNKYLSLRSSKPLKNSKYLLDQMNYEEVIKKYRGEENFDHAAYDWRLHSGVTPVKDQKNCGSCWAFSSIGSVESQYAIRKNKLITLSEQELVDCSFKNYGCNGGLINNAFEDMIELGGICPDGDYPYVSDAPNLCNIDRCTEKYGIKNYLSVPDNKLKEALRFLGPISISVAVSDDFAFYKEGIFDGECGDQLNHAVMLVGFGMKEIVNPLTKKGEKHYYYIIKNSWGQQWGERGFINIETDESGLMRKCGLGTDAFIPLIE
Summary of the method: (§1)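 Run at 25 °C in 100 mM sodium acetate pH 6.0 with 5 mM DTT and 0.75% DMSO. Enzyme was preincubated 10 min with compound diluted from DMSO, then Z-Leu-Arg-AMC was added and fluorescence was read immediately. Eight inhibitor concentrations were made by fivefold serial dilution. IC50 was fitted to percent inhibition versus a no-inhibitor control against log concentration.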

[3] = target: T2, Cysteine protease falcipain-3 (Plasmodium falciparum, UniProt Q9NAW4); assay: Inhibition of Plasmodium falciparum falcipain 3 incubated with compound for 10 mins before addition of 25 uM Z-Leu-Arg-AMC substrate by fluorescence spectrophotometry; summary of the method: as §1
T2 sequence (Q9NAW4 whole entry): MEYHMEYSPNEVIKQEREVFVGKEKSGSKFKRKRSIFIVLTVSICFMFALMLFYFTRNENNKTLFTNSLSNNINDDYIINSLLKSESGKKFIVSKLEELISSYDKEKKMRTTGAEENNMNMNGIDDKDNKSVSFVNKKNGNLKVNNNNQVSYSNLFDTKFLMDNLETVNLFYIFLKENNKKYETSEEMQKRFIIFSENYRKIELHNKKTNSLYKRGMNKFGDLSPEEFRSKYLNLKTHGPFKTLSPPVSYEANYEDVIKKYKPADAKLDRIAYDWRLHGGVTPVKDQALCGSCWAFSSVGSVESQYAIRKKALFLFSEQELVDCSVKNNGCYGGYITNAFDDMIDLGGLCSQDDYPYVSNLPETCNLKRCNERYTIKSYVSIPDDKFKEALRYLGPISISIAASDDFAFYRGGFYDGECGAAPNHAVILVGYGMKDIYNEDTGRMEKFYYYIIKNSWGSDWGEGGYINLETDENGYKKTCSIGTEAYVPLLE

SMILES: O=C1Nc2c(Cl)cccc2C1=CNCCNc1ccnc2cc(Cl)ccc12
- IC50 [1]: 0.14 µM

SMILES: O=C1Nc2ccccc2C1=CNc1ccccc1
- IC50 [1]: > 10 µM
- IC50 [2]: > 50 µM

- IC50 [3]: 0.481 µM
- IC50 [2]: 0.112 µM
SMILES: CC(C)C[C@H](NC(=O)[C@H]1O[C@@H]1C(=O)O)C(=O)NCCCCN=C(N)N [E-64]

SMILES: CN1C(=O)C(=CNCCCNc2ccnc3cc(Cl)ccc23)c2ccccc21
- IC50 [1]: 0.29 µM
- IC50 [2]: > 50 µM

SMILES: CN(C)C=C1C(=O)N(C)c2ccccc21
- IC50 [1]: > 50 µM
- IC50 [2]: > 50 µM

SMILES: CN(C)C=C1C(=O)Nc2cc(Cl)ccc21
- IC50 [1]: > 50 µM
- IC50 [2]: > 50 µM

SMILES: CC(C)CCNC(=O)[C@H](CC(C)C)NC=C1C(=O)Nc2cc(Cl)ccc21
- IC50 [3]: > 50 µM
- IC50 [1]: 15.9 µM
- IC50 [2]: 48.5 µM

SMILES: CN(C)C=C1C(=O)Nc2c(Cl)cccc21
- IC50 [1]: > 50 µM
- IC50 [2]: > 50 µM

SMILES: CC(C)CCNC(=O)[C@H](CCc1ccccc1)NC=C1C(=O)Nc2ccccc21
- IC50 [3]: > 50 µM
- IC50 [1]: 18.6 µM
- IC50 [2]: 49.9 µM

SMILES: CC(C)CCNC(=O)[C@H](CC(C)C)NC=C1C(=O)Nc2ccc(Cl)cc21
- IC50 [3]: > 50 µM
- IC50 [1]: 18.7 µM
- IC50 [2]: 44.1 µM

SMILES: CC(C)CCNC(=O)CNC=C1C(=O)Nc2ccccc21
- IC50 [3]: > 50 µM
- IC50 [1]: 26.7 µM
- IC50 [2]: > 50 µM

SMILES: CN(C)C=C1C(=O)Nc2ccc(Cl)cc21
- IC50 [1]: > 50 µM
- IC50 [2]: > 50 µM

SMILES: O=C1Nc2ccccc2C1=CNCCCNc1ccnc2cc(Cl)ccc12
- IC50 [1]: 0.42 µM
- IC50 [2]: > 50 µM

SMILES: O=C1Nc2c(Cl)cccc2C1=CNCCCNc1ccnc2cc(Cl)ccc12
- IC50 [1]: 0.17 µM
- IC50 [2]: > 50 µM

SMILES: CC(C)CCNC(=O)[C@H](CCc1ccccc1)NC=C1C(=O)Nc2c(Cl)cccc21
- IC50 [3]: > 50 µM
- IC50 [1]: 13.4 µM
- IC50 [2]: 44 µM

SMILES: CN(C)C=C1C(=O)Nc2ccccc21
- IC50 [1]: > 50 µM
- IC50 [2]: > 50 µM

SMILES: CC(C)CCNC(=O)[C@H](CC(C)C)NC=C1C(=O)N(C)c2ccccc21
- IC50 [3]: > 50 µM
- IC50 [1]: 23.5 µM
- IC50 [2]: > 50 µM

SMILES: O=C1Nc2cc(Cl)ccc2C1=CNCCCNc1ccnc2cc(Cl)ccc12
- IC50 [1]: 0.18 µM
- IC50 [2]: > 50 µM

SMILES: CCOC(=O)[C@H](Cc1ccccc1)NC=C1C(=O)Nc2ccccc21
- IC50 [1]: > 10 µM
- IC50 [2]: > 50 µM

SMILES: CCOC(=O)CNC=C1C(=O)Nc2ccccc21
- IC50 [1]: 10.8 µM
- IC50 [2]: > 50 µM

SMILES: CC(C)CCNC(=O)[C@H](Cc1ccccc1)NC=C1C(=O)Nc2ccc(Cl)cc21
- IC50 [3]: > 50 µM
- IC50 [1]: > 50 µM
- IC50 [2]: 43.3 µM

SMILES: O=C1Nc2ccc(Cl)cc2C1=CNCCCNc1ccnc2cc(Cl)ccc12
- IC50 [1]: 0.2 µM
- IC50 [2]: > 50 µM

SMILES: CC(C)CCNC(=O)[C@H](CC(C)C)NC=C1C(=O)Nc2ccccc21
- IC50 [3]: > 50 µM
- IC50 [1]: 30.7 µM
- IC50 [2]: > 50 µM

SMILES: O=C1Nc2ccccc2C1=CSCc1ccccc1
- IC50 [1]: > 10 µM
- IC50 [2]: > 50 µM

SMILES: CC(C)CCNC(=O)[C@H](CC(C)C)NC=C1C(=O)Nc2c(Cl)cccc21
- IC50 [3]: > 50 µM
- IC50 [1]: 15.7 µM
- IC50 [2]: 42.1 µM
